Source: ChEMBL document CHEMBL4265879, “Novel, potent, selective and brain penetrant vasopressin 1b receptor antagonists” (Bioorg Med Chem Lett, 2018)
pIC50, pKi: −log10 of the molar value.

Columns and labels:
Homo sapiens [1] = species on record: Homo sapiens; test: Selectivity index, ratio of Ki for human vasopressin V1a receptor to Ki for human vasopressin V1b receptor
How it was run: (§1)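 Selectivity was calculated from human receptor Ki values as Ki hOT/Ki hV1b or Ki hV1a/Ki hV1b. Each Ki is the mean of at least two experiments (MSR 2.8).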

Homo sapiens [2] = species on record: Homo sapiens; test: Selectivity index, ratio of Ki for human oxytocin receptor to Ki for human vasopressin V1b receptor; how it was run: as §1
Vasopressin V1b receptor = biological target: T1, Vasopressin V1b receptor (Homo sapiens, UniProt P47901); test: Displacement of [3H]AVP from human vasopressin V1b receptor expressed in CHO cell membranes after 60 mins by TopCount microplate scintillation counting method
T1 sequence (P47901 whole entry): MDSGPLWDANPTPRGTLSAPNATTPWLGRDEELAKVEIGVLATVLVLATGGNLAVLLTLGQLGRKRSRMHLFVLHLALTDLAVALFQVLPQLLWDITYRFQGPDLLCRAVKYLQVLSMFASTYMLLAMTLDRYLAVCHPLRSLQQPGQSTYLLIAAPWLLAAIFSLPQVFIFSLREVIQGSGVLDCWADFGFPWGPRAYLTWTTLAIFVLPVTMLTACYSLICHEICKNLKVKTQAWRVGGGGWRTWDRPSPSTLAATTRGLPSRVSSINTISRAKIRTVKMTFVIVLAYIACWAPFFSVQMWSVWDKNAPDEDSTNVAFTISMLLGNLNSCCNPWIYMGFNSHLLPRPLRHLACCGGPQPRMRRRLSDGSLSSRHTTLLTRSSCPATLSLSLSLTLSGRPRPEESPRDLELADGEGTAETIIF

[3] = Intrinsic clearance in rat liver microsomes; format: ADME, microsome; conditions: read-out: CLH
How it was run: (§2)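 Intrinsic clearance was measured in human and rat liver microsomes, in µL/min/mg. Values are means of at least two experiments.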

[4] = Intrinsic clearance in human liver microsomes; format: ADME, microsome; conditions: read-out: CLH; how it was run: as §2
[5] = Oral bioavailability in rat at 10 mg/kg; format: ADME, organism-based; conditions: in vivo
How it was run: (§3)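 Rat oral dosing, at 10 or 5 mg/kg depending on compound. Oral bioavailability (%) was calculated.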

Rattus norvegicus [6] = test: Antidepressant like activity in Sprague-Dawley rat assessed as floating time at 3 mg/kg, ip administered at 24, 4 and 0.5 hrs prior to test by forced swimming test; format: functional
How it was run: (§4)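 Rat forced swim test. Drug given intraperitoneally at 3 mg/kg, dosed 24, 4 and 0.5 h before testing. Floating, swimming and climbing times were scored. Nomifensine served as positive control. Data reported as mean ± SEM.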

Rattus norvegicus [7] = test: Antidepressant like activity in Sprague-Dawley rat assessed as climbing time at 3 mg/kg, ip administered at 24, 4 and 0.5 hrs prior to test by forced swimming test; format: functional; how it was run: as §4
[8] = Volume of distribution at steady state in rat at 2 mg/kg, iv; format: ADME, organism-based; conditions: in vivo, read-out: Vdss
How it was run: (§5)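 Rat PK after a 2 mg/kg intravenous dose. Plasma clearance (L/h/kg), terminal half-life (h) and steady-state volume of distribution (L/kg) were derived.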

[9] = Elimination half life in rat at 2 mg/kg, iv; format: ADME, organism-based; conditions: in vivo, read-out: beta t1/2 (converted); how it was run: as §5
[10] = Clearance in rat plasma at 2 mg/kg, iv; format: ADME, organism-based; how it was run: as §5
[11] = Ratio of AUC in rat brain to plasma at 10 mg/kg, ip measured after 8 hrs; format: ADME, organism-based; conditions: read-out: Ratio AUC
How it was run: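 Rats were dosed 10 mg/kg intraperitoneally. Brain and plasma AUC were taken over an 8 h period, and the brain:plasma ratio was calculated from them.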

Rattus norvegicus [12] = test: Antidepressant like activity in Sprague-Dawley rat assessed as swimming time at 3 mg/kg, ip administered at 24, 4 and 0.5 hrs prior to test by forced swimming test; format: functional; how it was run: as §4
[13] = Oral bioavailability in rat at 5 mg/kg; format: ADME, organism-based; conditions: in vivo; how it was run: as §3
Cytochrome P450 3A4 = Cytochrome P450 3A4 (Homo sapiens, UniProt P08684); test: Inhibition of CYP3A4 in human liver microsomes in presence of NADPH and Luciferin BE 50; format: ADME
How it was run: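 CYP3A4 inhibition by co-incubation in human liver microsomes with NADPH and luciferin-BE substrate, with 0.03 mg/mL noted. Result expressed as IC50.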

Chain of Cytochrome P450 3A4 (P08684 whole entry): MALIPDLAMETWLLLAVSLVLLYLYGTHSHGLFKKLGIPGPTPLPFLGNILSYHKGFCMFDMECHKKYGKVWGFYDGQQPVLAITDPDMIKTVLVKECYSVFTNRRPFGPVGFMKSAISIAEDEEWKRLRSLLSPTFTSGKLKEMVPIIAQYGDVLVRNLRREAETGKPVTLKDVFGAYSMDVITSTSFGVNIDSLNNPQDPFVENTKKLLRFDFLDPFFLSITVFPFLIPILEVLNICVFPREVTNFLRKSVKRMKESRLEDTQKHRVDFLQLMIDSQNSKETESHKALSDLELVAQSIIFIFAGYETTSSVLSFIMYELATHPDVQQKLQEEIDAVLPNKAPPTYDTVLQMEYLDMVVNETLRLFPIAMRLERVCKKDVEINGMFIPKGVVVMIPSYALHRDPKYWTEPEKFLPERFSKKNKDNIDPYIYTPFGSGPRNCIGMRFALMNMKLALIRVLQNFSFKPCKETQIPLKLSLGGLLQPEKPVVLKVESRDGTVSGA

Compound	Ratio Ki (Homo sapiens [1])	Ratio Ki (Homo sapiens [2])	pKi (Vasopressin V1b receptor)	microsomal CLint [3] [µL/min/mg]	microsomal CLint [4] [µL/min/mg]	also measured
CCOc1nc(Cl)ccc1C1(N2CCN(c3ccnc(C)c3)CC2)C(=O)N(S(=O)(=O)c2ccc(OC)cn2)c2ccc(C#N)cc21 (racemic) [listing 1 of 2 here]	125	69				
COc1ccccc1C1(N2CCN(c3cccnc3)CC2)C(=O)N(S(=O)(=O)c2ccccc2)c2ccc(Cl)cc21 (stereo not given)			6.63			
CCOc1ccccc1C1(N2CCN(c3ccncc3)CC2)C(=O)N(S(=O)(=O)c2ccc(OC)cc2OC)c2ccc(C#N)cc21 (stereo not given)			7.44	83	43	
CCOc1ccc(OC)cc1C1(N2CCN(c3ccncc3)CC2)C(=O)N(S(=O)(=O)c2cccc3cccnc23)c2ccc(C#N)cc21 (stereo not given)	79	34	8.30	210	170	bioavailability [5]: 18%; Time (Rattus norvegicus [6]): 159.15 s; Time (Rattus norvegicus [7]): 125.69 s; Vd [8]: 10 L/kg; half-life [9]: 144 min; clearance [10]: 46.7 mL/min/kg; Kp at 8 h [11]: 1.4; Time (Rattus norvegicus [12]): 12.46 s
COc1ncccc1C1(N2CCN(c3cccnc3)CC2)C(=O)N(S(=O)(=O)c2cccc3cccnc23)c2ccc(C#N)cc21 (stereo not given)	0.9	3	7.52	113	326	
CCOc1cc(OC)ccc1C1(N2CCN(c3ccncc3)CC2)C(=O)N(S(=O)(=O)c2ccc(OC)cc2OC)c2ccc(C#N)cc21 (stereo not given)	34	3	8.00	34	63	
COc1ccc(S(=O)(=O)N2C(=O)C(c3cccnc3OC)(N3CCNC(=O)C3)c3cc(Cl)ccc32)c(OC)c1 (stereo not given)			5.87			
COc1ccccc1C1(N2CCN(c3cccnc3)CC2)C(=O)N(S(=O)(=O)c2cccc3cccnc23)c2ccc(Cl)cc21 (stereo not given)	3	10	8.10	359	360	
CCOc1nc(Cl)ccc1C1(N2CCN(c3ccnc(C)c3)CC2)C(=O)N(S(=O)(=O)c2ccc(OC)cn2)c2ccc(C#N)cc21 (single isomer, unassigned; (+)) [listing 1 of 2 here]			9.05	22	7	bioavailability [13]: 37%; Vd [8]: 12 L/kg; half-life [9]: > 360 min; clearance [10]: 15 mL/min/kg; Kp at 8 h [11]: 1; pIC50 (Cytochrome P450 3A4): 5.70
COc1ccc(S(=O)(=O)N2C(=O)C(c3cccnc3OC)(N3CCN(c4cccnc4)CC3)c3cc(Cl)ccc32)c(OC)c1 (stereo not given)	0.1		7.35	84	19	
COc1ccc(S(=O)(=O)N2C(=O)C(c3cc(OC)ccc3OC)(N3CCN(c4ccncc4)CC3)c3cc(C#N)ccc32)c(OC)c1 (stereo not given)	2	2	7.89	58	50	
CCOc1nc(Cl)ccc1C1(N2CCN(c3ccnc(C)c3)CC2)C(=O)N(S(=O)(=O)c2ccc(OC)cn2)c2ccc(C#N)cc21 (single isomer, unassigned; (+)) [listing 2 of 2 here]	78	65				
CCOc1ccc(OC)cc1C1(N2CCN(c3ccncc3)CC2)C(=O)N(S(=O)(=O)c2ccc(OC)c3cccnc23)c2ccc(C#N)cc21 (stereo not given)	84	4	8.70	15	33	
COc1ccc(S(=O)(=O)N2C(=O)C(c3ccccc3OC)(N3CCN(c4cccnc4)CC3)c3cc(Cl)ccc32)c(OC)c1 (stereo not given)	0.8	0.9	7.74	348	41	
CCOc1nc(Cl)ccc1C1(N2CCN(c3ccncc3)CC2)C(=O)N(S(=O)(=O)c2ccc(OC)cc2OC)c2ccc(C#N)cc21 (stereo not given)			7.35		23	
CCOc1ccc(OC)cc1C1(N2CCN(c3ccncc3)CC2)C(=O)N(S(=O)(=O)c2ccc(OC)cc2)c2ccc(C#N)cc21 (stereo not given)		15	7.49	118	93	
CCOc1ccc(OC)cc1C1(N2CCN(c3ccncc3)CC2)C(=O)N(S(=O)(=O)c2ccc(OC)cc2OC)c2ccc(C#N)cc21 (stereo not given)	21	6	7.68	41	23	bioavailability [5]: 22%; Vd [8]: 2.9 L/kg; half-life [9]: 204 min; clearance [10]: 11.7 mL/min/kg; Kp at 8 h [11]: 1.1
CCOc1nc(Cl)ccc1C1(N2CCN(c3ccncc3)CC2)C(=O)N(S(=O)(=O)c2ccc(OC)cn2)c2ccc(C#N)cc21 (stereo not given)	325	201	8.96	63	39	pIC50 (Cytochrome P450 3A4): 7.00
COc1ncccc1C1(N2CCN(c3cccnc3)CC2)C(=O)N(S(=O)(=O)c2cccc3cccnc23)c2ccc(Cl)cc21 (stereo not given)	0.5	2	7.82	156	554	
COc1ccccc1C1(N2CCN(c3cccnc3)CC2)C(=O)N(S(=O)(=O)c2ccccc2OC)c2ccc(Cl)cc21 (stereo not given)			7.33	442	93	
CCOc1nc(Cl)ccc1C1(N2CCN(c3ccnc(C)c3)CC2)C(=O)N(S(=O)(=O)c2ccc(OC)cn2)c2ccc(C#N)cc21 (racemic) [listing 2 of 2 here]			8.89			pIC50 (Cytochrome P450 3A4): 5.92
COc1ccc(S(=O)(=O)N2C(=O)C(c3cccnc3OC)(N3CCN(C)C(=O)[C@H]3C)c3cc(Cl)ccc32)c(OC)c1 (stereo not given in full)	1		7.39	78	51	
COc1ccc(S(=O)(=O)N2C(=O)C(c3ccccc3OC)(N3CCN(c4ccncc4)CC3)c3cc(C#N)ccc32)c(OC)c1 (stereo not given)			7.23	296	43	
CCOc1ncccc1C1(N2CCN(c3ccncc3)CC2)C(=O)N(S(=O)(=O)c2ccc(OC)cc2OC)c2ccc(C#N)cc21 (stereo not given)			7.08	168	77	
COc1ccc(S(=O)(=O)N2C(=O)C(c3cccnc3OC)(N3CCN(C)C(=O)C3)c3cc(Cl)ccc32)c(OC)c1 (stereo not given)			6.72	113	99	
CCOc1ccc(OC)cc1C1(N2CCN(c3ccncc3)CC2)C(=O)N(S(=O)(=O)c2ccc(OC)cn2)c2ccc(C#N)cc21 (stereo not given)	216	230	8.70	290	45	
CCOc1ccc(OC)cc1C1(N2CCN(c3ccncc3)CC2)C(=O)N(S(=O)(=O)c2ccc(F)c3cccnc23)c2ccc(C#N)cc21 (stereo not given)	39	21	8.05	119	131	
COc1ccc(S(=O)(=O)N2C(=O)C(c3ccccc3OC)(N3CCN(c4cccnc4)CC3)c3cc(Cl)ccc32)cc1 (stereo not given)			6.98			
COc1ccc(S(=O)(=O)N2C(=O)C(c3cccnc3OC)(N3CCN(c4cccnc4)C(=O)C3)c3cc(Cl)ccc32)c(OC)c1 (stereo not given)	1		7.09	291	196	
